Data set [1] has as its target T1, DNA topoisomerase 2-alpha (Homo sapiens, UniProt P11388). The experiment in a line: Inhibition of human topoisomerase 2 alpha-mediated decatenation of kDNA at 100 uM by agarose gel electrophoresis. Put shortly:
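150 ng kDNA with 2–4 units purified human topo II and 100 μM compound in DMSO, buffer 0.5 M Tris-HCl pH 8, NaCl, MgCl2, DTT, BSA with ATP (stock buffer concentrations), 20 μL, 37 °C 30 min. Stopped with SDS, proteinase K 37 °C 15 min; 1% agarose in TAE with 0.5 μg/mL EtBr; bands quantified by densitometry; etoposide 100 μM as reference.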

Data set [2] deals with T1, DNA topoisomerase 2-alpha. The experiment in a line: Inhibition of human topoisomerase 2 alpha-mediated relaxation of pRYG plasmid DNA at 100 uM by agarose gel electrophoresis. Put shortly: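 250 ng supercoiled pRYG plasmid, 2–4 units hTopoIIα, 100 μM compound, ATP-containing Tris pH 8 buffer, 20 μL, 37 °C 30 min; SDS/proteinase K stop; 1% agarose in TAE without EtBr, post-stained 0.5 μg/mL EtBr; products quantified densitometrically.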

Data set [3] has as its target T1, DNA topoisomerase 2-alpha. Particulars: HEK293, 100 uM.
Data set [4] concerns the target T1, DNA topoisomerase 2-alpha. The experiment in a line: Inhibition of etoposide poisoning activity against human recombinant DNA topoisomerase 2alpha assessed as enhancement of in relaxation of supercoiled plasmid pBR322 DNA at 200 uM after 30 mins by agarose gel electrophoresis.
Data set [5] addresses T1, DNA topoisomerase 2-alpha. To be noted: HEK293, 100 uM. The source holds these as a separate data set.
Data set [6] has as its target T1, DNA topoisomerase 2-alpha. Description: Inhibition of human topoisomerase 2 alpha-mediated unwinding of supercoiled DNA assessed as DNA intercalation at 100 uM by agarose gel electrophoresis. The essentials:
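250 ng negatively supercoiled E. coli plasmid incubated 20 min at 37 °C with 1 μg/mL ethidium bromide (intercalator control), 100 μM etoposide or test compound; run on 1% agarose in TAE without EtBr, then post-stained with 0.5 μg/mL EtBr; mobility retardation scored.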

In data set [7] the test system is HEK293. The experiment in a line: Cytotoxicity against human HEK293 cells assessed as cell survival after 48 hrs by MTT assay. The format is functional. Particulars: HEK293, 48 h, read-out: LC50 (the source's name). The essentials: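 HEK 293 cells were cultured in DMEM with 10% FBS and antibiotics at 37 °C in 5% CO₂. At 60–70% confluence they were treated for 48 h with various concentrations, diluted in DMEM from 100 mM DMSO stocks. Survival was read by MTT. LC₅₀ is the concentration killing 50% of cells. Data are mean ± SD of three independent experiments.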

Data set [8] deals with T1, DNA topoisomerase 2-alpha. Description: Inhibition of etoposide poisoning activity against human recombinant DNA topoisomerase 2alpha assessed as enhancement of in relaxation of supercoiled plasmid pBR322 DNA at 100 uM after 30 mins by agarose gel electrophoresis.
Data set [9] relates to HEK293. Description: Cytotoxicity against human HEK293 cells assessed as cell survival at 30 uM after 48 hrs by MTT assay. The format is functional. Particulars: HEK293, 48 h, read-out: Activity.
Data set [10] deals with HEK293. The experiment in a line: Anticlonogenic activity against human HEK293 cells after 48 hrs by crystal violet staining. The format is functional. To be noted: HEK293, 48 h, read-out: LC50 (the source's name). The essentials: (§1)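 HEK 293 and Vero cells were grown in DMEM with 10% FBS and 1% penicillin/streptomycin at 37 °C in 5% CO₂. At 60–70% confluence they were exposed for 48 h to a range of concentrations, diluted in DMEM from 100 mM DMSO stocks. Colony survival is expressed as %. Values are mean ± SD of three independent experiments; LC₅₀ is the concentration killing half the cells.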

The subject of a further data set is Vero. Description: Anticlonogenic activity against african green monkey Vero cells assessed as inhibition of colony formation of cells at 20 to 100 uM after 48 hrs by crystal violet staining. In kind it is cell-based. To be noted: chlorocebus sabaeus. Put shortly:
(§2)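 Clonogenic survival in HEK 293 and Vero cells, 48 h exposure at graded concentrations; % survival plotted; mean ± SD of three independent experiments. Cells grown in DMEM with 10% FBS and 1% antibiotic at 37 °C, 5% CO2; compound diluted from 100 mM DMSO stock into DMEM, added at 60–70% confluence.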

Data set [11] in a line: Anticlonogenic activity against african green monkey Vero after 48 hrs by crystal violet staining. The format is ADME, cell-based. Particulars: chlorocebus sabaeus, Vero cells; read-out: LC50. Put shortly:
as §1

A short description of data set [12]: Cytotoxicity activity against african green monkey Vero assessed as cell survival at 100 uM after 48 hrs by MTT assay. The format is cell-based. Particulars: chlorocebus sabaeus, Vero cells; read-out: Activity. The essentials: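 MTT survival of HEK 293 and Vero cells after 48 h with compound at graded concentrations. DMEM, 10% FBS, 37 °C, 5% CO2; dilutions in DMEM from 100 mM DMSO stock, added at 60–70% confluence. Mean ± SD of three independent experiments.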

The subject of data set [13] is HEK293. The experiment in a line: Anticlonogenic activity against human HEK293 cells assessed as inhibition of colony formation of cells at 20 to 100 uM after 48 hrs by crystal violet staining. In kind it is functional, cell-based. Put shortly: as §2

This is an account of results in ChEMBL document CHEMBL1914308, “N-fused imidazoles as novel anticancer agents that inhibit catalytic activity of topoisomerase IIα and induce apoptosis in G1/S phase” (J Med Chem, 2011).

Calls of active or inactive are those of the source. No cut-off for these calls is given here. Where only a bound is given, the exact number is not on record here.

T1 sequence (P11388 whole entry): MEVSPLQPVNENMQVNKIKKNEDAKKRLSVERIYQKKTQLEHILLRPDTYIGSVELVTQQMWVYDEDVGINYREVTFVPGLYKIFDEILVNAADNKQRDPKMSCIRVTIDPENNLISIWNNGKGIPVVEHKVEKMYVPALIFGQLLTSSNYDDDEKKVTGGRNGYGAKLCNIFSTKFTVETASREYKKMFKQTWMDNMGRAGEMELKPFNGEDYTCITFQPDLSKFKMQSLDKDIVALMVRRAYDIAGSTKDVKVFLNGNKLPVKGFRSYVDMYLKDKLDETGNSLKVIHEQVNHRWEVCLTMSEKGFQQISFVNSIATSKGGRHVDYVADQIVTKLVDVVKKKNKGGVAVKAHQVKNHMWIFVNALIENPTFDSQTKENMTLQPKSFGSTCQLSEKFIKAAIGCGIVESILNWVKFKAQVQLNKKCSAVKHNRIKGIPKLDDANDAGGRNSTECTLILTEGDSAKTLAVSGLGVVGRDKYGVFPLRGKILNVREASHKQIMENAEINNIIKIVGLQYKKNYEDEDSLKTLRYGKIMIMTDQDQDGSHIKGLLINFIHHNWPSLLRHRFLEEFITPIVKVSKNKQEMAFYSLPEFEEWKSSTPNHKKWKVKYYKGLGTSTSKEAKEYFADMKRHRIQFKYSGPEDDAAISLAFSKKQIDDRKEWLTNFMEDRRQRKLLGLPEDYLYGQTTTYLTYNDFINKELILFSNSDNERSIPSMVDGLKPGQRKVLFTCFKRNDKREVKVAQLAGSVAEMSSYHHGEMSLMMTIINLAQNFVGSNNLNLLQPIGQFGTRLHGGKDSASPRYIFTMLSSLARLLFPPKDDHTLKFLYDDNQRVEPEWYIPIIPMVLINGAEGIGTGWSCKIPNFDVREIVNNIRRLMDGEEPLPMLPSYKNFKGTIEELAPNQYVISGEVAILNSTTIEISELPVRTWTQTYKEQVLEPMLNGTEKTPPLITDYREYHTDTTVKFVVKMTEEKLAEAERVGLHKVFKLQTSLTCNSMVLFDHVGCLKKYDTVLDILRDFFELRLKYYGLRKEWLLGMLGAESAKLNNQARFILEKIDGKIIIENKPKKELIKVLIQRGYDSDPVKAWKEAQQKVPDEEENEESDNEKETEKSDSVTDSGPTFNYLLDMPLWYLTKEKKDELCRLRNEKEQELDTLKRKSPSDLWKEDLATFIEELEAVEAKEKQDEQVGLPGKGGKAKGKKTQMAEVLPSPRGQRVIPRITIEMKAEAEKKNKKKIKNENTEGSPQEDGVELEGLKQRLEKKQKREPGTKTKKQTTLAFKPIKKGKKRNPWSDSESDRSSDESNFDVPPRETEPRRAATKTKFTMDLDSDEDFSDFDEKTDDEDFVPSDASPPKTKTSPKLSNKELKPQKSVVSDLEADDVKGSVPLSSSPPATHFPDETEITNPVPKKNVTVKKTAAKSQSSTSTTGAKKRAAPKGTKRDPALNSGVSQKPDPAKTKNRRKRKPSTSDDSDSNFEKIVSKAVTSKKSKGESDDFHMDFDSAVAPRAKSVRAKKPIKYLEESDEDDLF

For the molecule `CC(C)(C)Nc1c(-c2ccc(Cl)cc2)nc2ccccn12`, the inhibition result in data set [1] was “inactive”.

With `Nc1c(-c2ccc(Cl)cc2)nc2ccccn12`, the inhibition entry in data set [2] and in [1] was “Active” each time.

As for `COc1cc([C@@H]2c3cc4c(cc3[C@@H](O[C@@H]3O[C@@H]5CO[C@@H](C)O[C@H]5[C@H](O)[C@H]3O)[C@H]3COC(=O)[C@H]23)OCO4)cc(OC)c1O` [ETOPOSIDE], the inhibition entry in data set [3], in data set [4] and in data set [6] was “inactive” in each case. Further, the inhibition result in data set [5] and in data set [8] was “Active” in each case. For the same molecule, the CC50 in the data set on HEK293 [7] was determined as 90 µM.

For the molecule `Cc1ccn2c(NC(C)(C)C)c(-c3ccc(Cl)cc3)nc2c1`, the inhibition entry in data set [1] was “inactive”.

As for `CC(C)(C)Nc1c(-c2ccccc2)nc2cnccn12`, in [1], the inhibition entry is “inactive”.

For the molecule `CC(C)(C)Nc1cnc2ccccn12`, the inhibition result in data set [1] is “inactive”.

In the case of `CC(C)(C)Nc1c(-c2ccccc2Cl)nc2cnccn12`, in [1], the inhibition result is “Active”.

Take `CC(C)(C)Nc1c(-c2ccc(C(=O)O)cc2)nc2cnccn12`: the inhibition result in data set [1] was “inactive”.

Regarding `CC(C)(C)Nc1c(-c2ccc(Cl)cc2)nc2ncccn12`, the inhibition entry in [1] is “Active”.

Consider `CC(C)(C)Nc1c(-c2ccc[nH]2)nc2ccccn12`, for which, in [1], the inhibition entry was “inactive”.

Consider `O=c1[nH]cc(F)c(=O)[nH]1` [FLUOROURACIL], for which the viability at 30 µM in the data set with HEK293 [9] was 50%.

As to `CCCc1nc2ccccn2c1NC(C)(C)C`, the inhibition result in data set [1] is “inactive”.

As for `CC(C)(C)Nc1c(-c2ccc(Cl)cc2)nc2cnccn12`, the CC50 came to 20 µM in the data set on HEK293 [10] and 10 µM in the data set with HEK293 [7]. The inhibition result in data set [4], in [6] and in [8] was “inactive” each time. Besides, the inhibition result in [2] and in data set [1] was “Active” in each case. In the data set with Vero, the “inhibition (INH)” value is reported as “Dose-dependent effect”. The CC50 at 48 h in data set [11] worked out at 25 µM. Also, in data set [12], the viability at 48 h, 100 µM is less than 50%. In the data set on HEK293 [13], the inhibition entry was “Dose-dependent effect”.

As to `Nc1c(-c2ccc(Cl)cc2)nc2cnccn12`, the CC50 in the data set on HEK293 [10] amounted to 16 µM; with HEK293 [7] it was 17 µM. The inhibition entry in data set [4], in data set [6] and in data set [8] was “inactive” throughout. Moreover, the inhibition entry in [2] and in data set [1] was “Active” throughout. Besides, the “inhibition (INH)” value with Vero is on record as “Dose-dependent effect”. Also, in data set [11], the CC50 at 48 h was determined as 28 µM. Besides, the viability at 48 h, 100 µM in [12] was less than 50%. Also, in the data set with HEK293 [13], the inhibition entry was “Dose-dependent effect”.

`COc1cccc(-c2nc3cnccn3c2NC(C)(C)C)c1`: the inhibition entry in data set [1] was “inactive”.

`Nc1c(-c2ccccn2)nc2ccc(Cl)cn12`: the inhibition entry in data set [1] is “inactive”.

Consider `CC(C)(C)Nc1c(-c2cccc3ccccc23)nc2ccccn12`, for which, in [1], the inhibition entry is “Active”.

Take `CC(C)(C)Nc1c(-c2ccccn2)nc2ccccn12`: the inhibition entry in [2] and in data set [1] was “Active” throughout.

Consider `CC(C)(C)Nc1cnc2cnccn12`, for which, in data set [1], the inhibition entry was “inactive”.

For the molecule `COc1ccc(-c2nc3cnccn3c2N)cc1`, the inhibition result in [2] and in data set [1] was “Active” throughout.

Take `CCOC(=O)c1cnn2c(NC3CCCCC3)c(-c3ccc(Cl)cc3)[nH]c12`: the inhibition result in data set [1] was “Active”.

For `CC(C)(C)Nc1c(-c2ccc(Cl)cc2)nc2ccc(Cl)cn12`, the inhibition entry in data set [2] and in [1] was “Active” each time.

Turning to `CN(C)c1ccc(-c2nc3ccccn3c2NC(C)(C)C)cc1`, the inhibition entry in data set [1] is “Active”.

For `CC(C)(C)Nc1c(-c2ccc(F)cc2)nc2ccc(Cl)cn12`, the inhibition entry in data set [1] was “Active”.

Turning to `CC(C)(C)Nc1nc2ncccn2c1-c1ccc(C#N)cc1`, the inhibition result in data set [1] is “inactive”.

As to `CC(C)(C)Nc1c(-c2ccc(Cl)cc2)nc2[nH]c3ccccc3n12`, the inhibition entry in [1] was “Active”.

For the molecule `N#Cc1ccc(-c2nc3ccc(Br)cn3c2N)cc1`, the inhibition result in data set [1] was “Active”.

With `Clc1ccc(-c2nc3cnccn3c2NC2CCCCC2)cc1`, the inhibition result in data set [1] is “inactive”.

Consider `CCOC(=O)c1cnn2c(N)c(-c3ccc(Cl)cc3)[nH]c12`, for which the CC50 with HEK293 [10] and in the data set with HEK293 [7] was 25 µM in each case. Besides, the inhibition entry in data set [4], in data set [6] and in data set [8] was “inactive” in each case. The inhibition result in data set [2] and in [1] was “Active” throughout. Further, the “inhibition (INH)” value with Vero was “Dose-dependent effect”. Also, the CC50 at 48 h in [11] worked out at 62 µM. In addition, in data set [12], the viability at 48 h, 100 µM is less than 50%. Moreover, in the data set on HEK293 [13], the inhibition result was “Dose-dependent effect”.

For the molecule `CCOC(=O)c1cnn2c(NC(C)(C)C)c(-c3ccc(Cl)cc3)[nH]c12`, the CC50 with HEK293 [10] and in the data set with HEK293 [7] was 15 µM throughout. The inhibition result in data set [4], in data set [6] and in data set [8] was “inactive” throughout. The inhibition result in [2] and in [1] was “Active” in each case. The “inhibition (INH)” value in the data set on Vero was “Dose-dependent effect”. Further, the CC50 at 48 h in data set [11] turned out to be 22 µM. Besides, the viability at 48 h, 100 µM in data set [12] was less than 50%. The inhibition entry in the data set on HEK293 [13] is “Dose-dependent effect”.
